Assay results reported in paper PMC3780362 (Nuclear medicine and biology, 2009).

Tests used:
5-HT1B = 5-HT1B (Homo sapiens, UniProt P28222); assay: NIMH Psychoactive Drug Screening Program binding; conditions: based on the in vitro data
human 5-HT1B receptor = conditions: selectivity; cited from earlier work
5-HT1B receptor [1] = target: T1, 5-HT1B receptor (Macaca mulatta, UniProt F6SFA9); assay: Baseline brain PET imaging with [11C]P943; type: in vivo, Rhesus monkey
In short: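 Rhesus monkeys (5-8 kg) were fasted overnight, given ketamine 10 mg/kg i.m. and glycopyrrolate, then kept on ~2% isoflurane and scanned on HRRT PET after a transmission scan. Tracer dose was 5-7 mCi. Bolus scan: one animal, 120 min list-mode acquisition. Bolus plus infusion scans: Kbol 150 min, four animals. BPND = mean ROI/cerebellum concentration over 70-100 min, minus 1.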

5-HT1B receptor [2] = target: T1, 5-HT1B receptor; assay: Binding selectivity PET study: blocking of [11C]P943 with GR127935; type: in vivo, Rhesus monkey
In short: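 About three hours later came a second scan with GR127935 2 mg/kg i.v. bolus given before the tracer. Dose was 5.4 ± 0.7 mCi at 6.3 ± 0.9 mCi/nmol. BPND = ROI/cerebellum ratio from 70-100 min, minus 1, in control and blocked scans.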

5-HT1B receptor [3] = target: T1, 5-HT1B receptor; assay: Binding saturability PET study; type: in vivo, Rhesus monkey; conditions: high SA
In short: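 Self-block design: 2 anesthetized rhesus monkeys, each scanned on two days at high, medium and low specific activity by adding unlabeled test compound (12 scans). Dosing was 2 min i.v. bolus plus 118 min constant infusion, Kbol 150 min for high-SA scans. Net high SA at injection was 111.7 MBq/nmol. BPND = ROI/cerebellum equilibrium ratio over 70-100 min, minus 1.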

[4] = Mean of two monkeys, GR127935 2 mg/kg i.v.
[5] = Monkey#1, GR127935 2 mg/kg i.v.
[6] = Monkey#2, GR127935 2 mg/kg i.v.

T1 sequence (F6SFA9 1-390): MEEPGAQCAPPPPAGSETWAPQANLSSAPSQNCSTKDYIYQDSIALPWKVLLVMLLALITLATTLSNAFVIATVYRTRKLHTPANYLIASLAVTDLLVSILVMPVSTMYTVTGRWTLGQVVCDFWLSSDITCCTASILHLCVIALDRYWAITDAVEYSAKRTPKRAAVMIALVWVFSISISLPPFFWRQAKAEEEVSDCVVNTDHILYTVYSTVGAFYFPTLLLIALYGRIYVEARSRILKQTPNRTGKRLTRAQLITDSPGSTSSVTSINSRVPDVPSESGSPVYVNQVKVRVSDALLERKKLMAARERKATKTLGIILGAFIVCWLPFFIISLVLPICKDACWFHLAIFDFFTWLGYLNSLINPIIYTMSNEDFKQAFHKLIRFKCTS
Chain of 5-HT1B (P28222 whole entry, species assumed): as the sequence (F6SFA9 1-390) above, with A20V, T35A, A45S, V105I, D198E, R301K, L337M counted along it

## COC(C)(C)c1ccc(N2CC[C@@H](Cc3ccccc3N3CCN(C)CC3)C2=O)cc1 [P943, R-1-[4-(2-methoxy-isopropyl)-phenyl]-3-[2-(4-methyl-piperazin-1-yl)benzyl]-pyrrolidin-2-one]
5-HT1B
  affinity for 5HT1B higher than for 5-HT1A receptors: 50-100 times
Human 5-HT1B receptor
  affinity for other 5-HT and non-5-HT receptors lower than for 5-HT1B: at least 100 fold

## COC(C)(C)c1ccc(N2CC[C@@H](Cc3ccccc3N3CCN(C)CC3)C2=O)cc1 [[^11C]P943, (R)-1-(4-(2-methoxypropan-2-yl)phenyl)-3-(2-(4-methylpiperazin-1-yl)benzyl)pyrrolidin-2-one]
5-HT1B receptor [1]; 2 hr baseline scan, bolus injection
  time of peak uptake in most brain regions: 10 to 30 min
5-HT1B receptor [1]; bolus plus infusion
  time at which equilibrium was reached in the brain: ~70 min
5-HT1B receptor [2]; before blockade, paired study
  BPND frontal cortex, control scan: 0.49
  BPND occipital, control scan: 0.71
5-HT1B receptor [3]
  BPND at high specific activity, globus pallidus: 0.57
5-HT1B receptor [3]; highest value
  BPND at high specific activity, occipital cortex: 0.80

## COc1ccc(NC(=O)c2ccc(-c3ccc(-c4noc(C)n4)cc3C)cc2)cc1N1CCN(C)CC1 [GR127935]
5-HT1B receptor [2]; [4]
  %Reduction in BPND Caudate: 62%
  %Reduction in BPND Cingulate: 64%
  %Reduction in BPND Frontal: 91%
  %Reduction in BPND Globus Pallidus: 73%
  %Reduction in BPND Insula: 53%
  %Reduction in BPND Occipital: 95%
  %Reduction in BPND Putamen: 40%
  %Reduction in BPND Thalamus: 75%
5-HT1B receptor [2]; [5]
  %Reduction in BPND Caudate: 78%
  %Reduction in BPND Cingulate: 66%
  %Reduction in BPND Frontal: 84%
  %Reduction in BPND Globus Pallidus: 80%
  %Reduction in BPND Insula: 61%
  %Reduction in BPND Occipital: 96%
  %Reduction in BPND Putamen: 47%
  %Reduction in BPND Thalamus: 76%
5-HT1B receptor [2]; [6]
  %Reduction in BPND Caudate: 45%
  %Reduction in BPND Cingulate: 61%
  %Reduction in BPND Frontal: 98%
  %Reduction in BPND Globus Pallidus: 66%
  %Reduction in BPND Insula: 45%
  %Reduction in BPND Occipital: 94%
  %Reduction in BPND Putamen: 33%
  %Reduction in BPND Thalamus: 74%
5-HT1B receptor [2]; after GR127935 2 mg/kg i.v.
  BPND frontal cortex after blockade: 0.06
  BPND occipital after blockade: 0.03
